# Reference: ChEMBL document CHEMBL1142695, “Discovery of functionally selective 7,8,9,10-tetrahydro-7,10-ethano-1,2,4-triazolo[3,4-a]phthalazines as GABA A receptor agonists at the alpha3 subunit” (J Med Chem, 2005)
# Experiments:
# Assay type in all cases: cell-based
# [1] = target: GABA-A receptor; alpha-3/beta-3/gamma-2 (Homo sapiens) (UniProt P18507+P28472+P34903); assay: Efficacy was measured as modulation of the current in response to GABA at hGABA alpha-3-beta-3-gamma-2 receptor expressed in Xenopus oocytes; settings: Oocyte
# How it was run: (§1)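 Two-electrode voltage clamp on Xenopus oocytes expressing each receptor combination. […] Value is percent increase or decrease of the EC20 GABA current.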
# [2] = target: T1, GABA-A receptor; alpha-3/beta-3/gamma-2 (Homo sapiens, UniProt P18507+P28472+P34903); assay: Inhibition of [3H]Ro-151788 binding to recombinant human gamma-aminobutyric-acid A receptor alpha-3-beta-3-gamma-2 subtype expressed in L (tk-) cells
# T1 sequence (P18507 whole entry): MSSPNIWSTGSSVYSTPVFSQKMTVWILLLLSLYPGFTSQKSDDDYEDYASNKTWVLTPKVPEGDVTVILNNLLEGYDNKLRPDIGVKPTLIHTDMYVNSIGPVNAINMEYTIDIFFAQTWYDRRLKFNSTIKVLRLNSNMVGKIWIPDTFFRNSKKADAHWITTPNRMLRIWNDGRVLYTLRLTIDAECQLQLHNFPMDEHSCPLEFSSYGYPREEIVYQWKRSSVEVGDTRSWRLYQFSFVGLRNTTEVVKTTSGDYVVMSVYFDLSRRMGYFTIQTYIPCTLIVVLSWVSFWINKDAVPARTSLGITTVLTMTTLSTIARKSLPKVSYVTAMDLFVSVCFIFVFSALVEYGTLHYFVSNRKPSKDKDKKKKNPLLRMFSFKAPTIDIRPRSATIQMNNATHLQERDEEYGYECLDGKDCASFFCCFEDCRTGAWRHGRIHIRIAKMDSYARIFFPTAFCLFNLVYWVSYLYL
# T1 sequence (P28472 whole entry): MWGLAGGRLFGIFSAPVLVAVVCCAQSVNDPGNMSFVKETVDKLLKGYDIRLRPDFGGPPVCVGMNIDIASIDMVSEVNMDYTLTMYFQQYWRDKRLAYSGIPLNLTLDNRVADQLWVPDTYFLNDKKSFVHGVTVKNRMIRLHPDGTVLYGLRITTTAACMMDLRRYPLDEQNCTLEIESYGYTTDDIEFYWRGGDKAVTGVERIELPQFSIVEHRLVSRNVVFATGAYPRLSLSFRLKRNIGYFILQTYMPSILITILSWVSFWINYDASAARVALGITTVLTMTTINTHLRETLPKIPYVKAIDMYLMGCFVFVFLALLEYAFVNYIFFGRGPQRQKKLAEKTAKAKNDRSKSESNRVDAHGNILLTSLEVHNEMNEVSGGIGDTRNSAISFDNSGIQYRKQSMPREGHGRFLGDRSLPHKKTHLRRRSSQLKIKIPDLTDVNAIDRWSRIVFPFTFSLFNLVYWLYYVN
# T1 sequence (P34903 whole entry): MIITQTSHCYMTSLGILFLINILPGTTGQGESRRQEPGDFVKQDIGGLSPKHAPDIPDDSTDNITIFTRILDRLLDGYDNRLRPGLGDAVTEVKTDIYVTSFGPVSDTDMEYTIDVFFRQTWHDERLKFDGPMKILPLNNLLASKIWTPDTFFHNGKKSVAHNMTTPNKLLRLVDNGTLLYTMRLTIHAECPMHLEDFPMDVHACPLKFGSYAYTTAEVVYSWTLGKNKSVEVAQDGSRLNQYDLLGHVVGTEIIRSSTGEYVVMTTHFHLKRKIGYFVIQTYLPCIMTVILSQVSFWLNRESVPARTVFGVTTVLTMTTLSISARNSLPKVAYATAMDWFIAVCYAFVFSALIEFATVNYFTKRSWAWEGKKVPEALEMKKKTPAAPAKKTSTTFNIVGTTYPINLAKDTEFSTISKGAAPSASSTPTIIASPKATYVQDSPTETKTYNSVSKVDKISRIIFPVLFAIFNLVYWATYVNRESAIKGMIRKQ
# [3] = target: T2, GABA-A receptor; alpha-1/beta-3/gamma-2 (Homo sapiens, UniProt P14867+P18507+P28472); assay: Inhibition of [3H]Ro-151788 binding to recombinant human gamma-aminobutyric-acid A receptor alpha-1-beta-3-gamma-2 subtype expressed in L (tk-) cells
# T2 sequence (P14867 whole entry): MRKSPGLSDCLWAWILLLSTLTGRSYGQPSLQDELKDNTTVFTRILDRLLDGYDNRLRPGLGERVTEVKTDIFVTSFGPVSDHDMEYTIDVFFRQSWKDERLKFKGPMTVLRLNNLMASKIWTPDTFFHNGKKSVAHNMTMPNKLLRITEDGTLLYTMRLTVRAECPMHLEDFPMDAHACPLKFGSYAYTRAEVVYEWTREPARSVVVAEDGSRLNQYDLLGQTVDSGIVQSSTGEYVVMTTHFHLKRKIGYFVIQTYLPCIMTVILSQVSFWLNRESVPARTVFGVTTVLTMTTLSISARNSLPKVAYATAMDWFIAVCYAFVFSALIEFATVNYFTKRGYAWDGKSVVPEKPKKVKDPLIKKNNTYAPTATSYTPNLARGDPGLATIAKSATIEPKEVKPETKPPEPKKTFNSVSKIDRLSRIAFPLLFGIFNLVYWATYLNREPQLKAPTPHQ
# T2 sequence (P18507 whole entry): T1 sequence (P18507 whole entry)
# T2 sequence (P28472 whole entry): T1 sequence (P28472 whole entry)
# [4] = target: T3, GABA-A receptor; alpha-2/beta-3/gamma-2 (Homo sapiens, UniProt P18507+P28472+P47869); assay: Inhibition of [3H]Ro-151788 binding to recombinant human gamma-aminobutyric acid A receptor alpha-2-beta-3-gamma-2 subtype expressed in L (tk-) cells
# T3 sequence (P18507 whole entry): T1 sequence (P18507 whole entry)
# T3 sequence (P28472 whole entry): T1 sequence (P28472 whole entry)
# T3 sequence (P47869 whole entry): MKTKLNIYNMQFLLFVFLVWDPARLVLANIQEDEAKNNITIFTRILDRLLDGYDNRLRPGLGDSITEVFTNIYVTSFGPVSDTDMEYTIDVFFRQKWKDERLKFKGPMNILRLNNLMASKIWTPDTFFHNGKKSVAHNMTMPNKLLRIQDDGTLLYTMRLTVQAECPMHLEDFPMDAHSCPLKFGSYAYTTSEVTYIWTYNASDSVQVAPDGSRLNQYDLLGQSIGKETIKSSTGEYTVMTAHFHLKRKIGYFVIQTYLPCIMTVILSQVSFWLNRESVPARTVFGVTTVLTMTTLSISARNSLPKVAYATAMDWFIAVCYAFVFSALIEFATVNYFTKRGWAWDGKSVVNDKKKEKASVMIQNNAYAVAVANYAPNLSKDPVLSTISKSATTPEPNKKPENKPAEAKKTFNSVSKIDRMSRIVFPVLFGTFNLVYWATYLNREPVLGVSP
# [5] = target: GABA-A receptor; alpha-1/beta-3/gamma-2 (Homo sapiens) (UniProt P14867+P18507+P28472); assay: Efficacy was measured as modulation of the current in response to GABA at hGABA alpha-1-beta-3-gamma-2 receptor expressed in Xenopus oocytes; settings: Oocyte; how it was run: as §1
# [6] = target: T4, GABA-A receptor; alpha-5/beta-3/gamma-2 (Homo sapiens, UniProt P18507+P28472+P31644); assay: Inhibition of [3H]Ro-151788 binding to recombinant human gamma-aminobutyric-acid A receptor alpha-5-beta-3-gamma-2 subtype expressed in L (tk-) cells
# T4 sequence (P18507 whole entry): T1 sequence (P18507 whole entry)
# T4 sequence (P28472 whole entry): T1 sequence (P28472 whole entry)
# T4 sequence (P31644 whole entry): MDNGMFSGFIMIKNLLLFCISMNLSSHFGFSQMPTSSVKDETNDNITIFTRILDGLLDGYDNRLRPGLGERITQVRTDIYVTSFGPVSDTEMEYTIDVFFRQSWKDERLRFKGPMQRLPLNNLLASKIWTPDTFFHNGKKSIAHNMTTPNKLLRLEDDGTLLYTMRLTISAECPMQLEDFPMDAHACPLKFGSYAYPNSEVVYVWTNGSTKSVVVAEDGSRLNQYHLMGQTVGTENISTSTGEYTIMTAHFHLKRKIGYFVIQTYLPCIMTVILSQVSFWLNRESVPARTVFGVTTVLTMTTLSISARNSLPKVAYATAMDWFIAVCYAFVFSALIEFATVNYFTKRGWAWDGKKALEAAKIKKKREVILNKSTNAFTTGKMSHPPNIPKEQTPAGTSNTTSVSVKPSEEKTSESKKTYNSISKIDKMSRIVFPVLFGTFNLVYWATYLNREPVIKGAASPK
SMILES,Efficacy [1] [%],Ki [2] [nM],Ki [3] [nM],Ki [4] [nM],Efficacy [5] [%],Ki [6] [nM]
CCCc1cccnc1COc1nn2c(-c3ccccc3)nnc2c2c1C1CCC2CC1,52,2.4,3.5,9.9,62,3.1
c1ccc(-c2nnc3c4c(c(OCn5cccn5)nn23)C2CCC4CC2)cc1,0,19,130,43,76,2.7
Cc1c[nH]c(COc2nn3c(-c4ccccc4)nnc3c3c2C2CCC3CC2)n1,28,7.8,85,15,–,0.9
CCn1ccnc1COc1nn2c(-c3ccccc3)nnc2c2c1C1CCC2CC1,23,1,3.3,2.3,26,0.29
Cc1ccnc(COc2nn3c(-c4ccccc4)nnc3c3c2C2CCC3CC2)c1C,17,1.7,11,4,–,1
c1ccc(COc2cccnc2COc2nn3c(-c4ccccc4)nnc3c3c2C2CCC3CC2)cc1,132,20,160,100,178,7
CCCn1cnc(COc2nn3c(-c4ccccc4)nnc3c3c2C2CCC3CC2)n1,83,40,78,50,–,9
CCCn1ncnc1COc1nn2c(-c3ccccc3)nnc2c2c1C1CCC2CC1,78,1.4,0.9,2.5,41,0.19
Cc1cnc(COc2nn3c(-c4ccccc4)nnc3c3c2C2CCC3CC2)c(C)c1,-2,0.71,3.4,3.4,34,0.2
Cc1ccc(C)c(COc2nn3c(-c4ccccc4)nnc3c3c2C2CCC3CC2)n1,12,3.6,27,8.7,–,0.84
OCCCCOc1nn2c(-c3ccccc3)nnc2c2c1C1CCC2CC1,20,19,71,34,–,8.5

# The remaining lines, values ahead:
Efficacy [1] [%],Ki [2] [nM],Ki [3] [nM],Ki [4] [nM],Efficacy [5] [%],Ki [6] [nM],SMILES
31,10,50,22,–,2.1,Cc1ccc(COc2nn3c(-c4ccccc4)nnc3c3c2C2CCC3CC2)nn1
33,10,68,21,33,1.2,c1ccc(-c2nnc3c4c(c(OCc5cscn5)nn23)C2CCC4CC2)cc1
33,18,93,19,41,2,Cc1ccnc(COc2nn3c(-c4ccccc4)nnc3c3c2C2CCC3CC2)c1
27,18,100,35,84,2.7,c1ccc(-c2nnc3c4c(c(OCc5nccs5)nn23)C2CCC4CC2)cc1
17,13,140,82,38,4.7,c1ccc(-c2nnc3c4c(c(OCc5ccncc5)nn23)C2CCC4CC2)cc1
8,2.4,17,9.1,–,0.65,COc1cccnc1COc1nn2c(-c3ccccc3)nnc2c2c1C1CCC2CC1
14,3.1,22,8.1,–,0.555,c1ccc(-c2nnc3c4c(c(OCc5ccncn5)nn23)C2CCC4CC2)cc1
17,1.7,13,5.9,–,0.54,N#Cc1cccnc1COc1nn2c(-c3ccccc3)nnc2c2c1C1CCC2CC1
